Screening results: PubChem BioAssay, Sanford-Burnham Center for Chemical Genomics
Rows were chosen to be rich in hits. Some 2.3% of all compounds tested hit in one or more screens of this group.
STEP block: STEP phosphatase inhibitors, primary screen, biochemical, fluorescence intensity, uHTS. Tyrosine-protein phosphatase non-receptor type 5 (Homo sapiens), P54829. recombinant STEP, OMFP fluorogenic substrate. inhibition, % at 20 µM. actives 0.25% (n = 360,000). AID 588621, 2011;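 active = inhibition at 20 µM, scaled per plate between control wells, above about 37%, limit read from the data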;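 note: 0% = DMSO with enzyme and substrate and 100% = substrate only without enzyme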
Target sequence (P54829 whole entry, looked up): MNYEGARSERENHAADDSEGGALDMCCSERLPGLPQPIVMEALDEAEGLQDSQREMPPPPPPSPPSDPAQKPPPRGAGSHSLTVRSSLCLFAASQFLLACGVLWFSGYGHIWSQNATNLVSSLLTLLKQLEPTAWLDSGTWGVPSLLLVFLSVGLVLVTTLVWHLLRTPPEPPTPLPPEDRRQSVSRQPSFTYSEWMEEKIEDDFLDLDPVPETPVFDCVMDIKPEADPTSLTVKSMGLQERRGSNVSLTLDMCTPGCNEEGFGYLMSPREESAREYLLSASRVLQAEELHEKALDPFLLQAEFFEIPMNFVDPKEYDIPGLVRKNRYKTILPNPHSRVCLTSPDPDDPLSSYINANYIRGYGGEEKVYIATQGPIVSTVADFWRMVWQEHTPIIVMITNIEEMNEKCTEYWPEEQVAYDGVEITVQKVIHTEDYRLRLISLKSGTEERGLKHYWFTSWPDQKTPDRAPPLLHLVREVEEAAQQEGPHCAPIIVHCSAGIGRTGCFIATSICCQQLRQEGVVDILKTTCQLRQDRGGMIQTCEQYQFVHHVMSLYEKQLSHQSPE
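System: STEP (striatal-enriched tyrosine phosphatase) enzyme, cell-free; medium: Bis-Tris pH 6.0 buffer with DTT, detergent; dosing: 20 µM, 1% DMSO; times: reaction 20 min, ambient temperature; detection: fluorescence, 480/540 nm; read-out basis: normalized % inhibition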
DNMT1 block: human DNMT1 methyltransferase inhibitors, primary screen, biochemical, molecular beacon, fluorescence, HinP1I cleavage, uHTS | actives 0.83% (n = 360,000) | inhibition (reported as % activation of signal), % at 10 µM | AID 588458, 2011 | DNA (cytosine-5)-methyltransferase 1 (Homo sapiens), P26358; in the data active = inhibition above about 50%
LMPTP block: LMPTP phosphatase inhibitors, primary screen, biochemical, fluorescence intensity, uHTS | recombinant LMPTP-A, OMFP fluorogenic substrate | AID 651560, 2012 | inhibition, % at 20 µM | Low molecular weight phosphotyrosine protein phosphatase (Homo sapiens), P24666 | actives 0.22% (n = 360,000);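 active = compounds that cut the enzyme signal by at least half of the control window in the single-dose screen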;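 note: plate controls were DMSO wells with enzyme plus substrate for no effect and substrate without enzyme for full effect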
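Test system: LMPTP-A, protein tyrosine phosphatase of low molecular weight; Input: 0.625 nM enzyme; Incubation: 50 min dark incubation at room temperature; Signal: endpoint fluorescence intensity from OMFP dephosphorylation; Read-out basis: % inhibition versus control wells.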
SUMO1 PPI mod: modulators of SUMO1 protein-protein interactions, primary screen, biochemical, uHTS; inhibition, % at 20 µM; SUMO1 binding to a labelled peptide, TR-FRET, 1 h; Small ubiquitin-related modifier 1 (Homo sapiens), P63165; actives 0.33% (n = 360,000); in the data active = inhibition above about 37%
Target sequence (P63165 whole entry, looked up): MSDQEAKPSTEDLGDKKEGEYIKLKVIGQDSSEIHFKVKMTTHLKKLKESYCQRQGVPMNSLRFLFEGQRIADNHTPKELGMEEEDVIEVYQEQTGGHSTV
Scp1 inh: Scp-1 phosphatase inhibitors, primary screen, biochemical, colorimetric, uHTS; Carboxy-terminal domain RNA polymerase II polypeptide A small phosphatase 1 (Homo …; Recombinant Scp1, phosphopeptide, malachite green phosphate absorbance; inhibition, % at 20 µM; actives 0.88% (n = 340,000); AID 493091, 2011;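 active = inhibition above about 50% at 20 µM, limit read from the data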;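 note: plate controls were DMSO wells with enzyme for no effect and wells lacking enzyme for full effect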
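Test system: SCP-1 catalytic domain; Buffer or medium: Acidic Tris acetate buffer with magnesium and detergent; Also added: Phosphorylated 17-residue peptide substrate; Compound: single 20 µM dose, 1% DMSO; Schedule: enzyme reaction 45 min at room temperature, colour 5 min, stabilisation 30 min; Signal: Phosphate-binding colour reagent, absorbance read at 630 nm.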
Rpn11 block: Rpn11 (PSMD14) deubiquitinase inhibitors, primary screen, biochemical, fluorescence polarization, uHTS; 26S proteasome non-ATPase regulatory subunit 14 (Homo sapiens), O00487; human 26S proteasome, Ub4-pepOG fluorescence polarization; 20S core pre-blocked with epoxomicin; inhibition, % at 20 µM; actives 0.59% (n = 360,000); AID 588493, 2011;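 active = inhibition at 20 µM, scaled to each plate's controls, above about 33%, limit read from the data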
Scp1 confirm: Scp-1 phosphatase inhibitors, retest, confirmation, biochemical, colorimetric, single concentration; AID 540281, 2011; shares compounds with Scp1 inh; recombinant SCP-1 catalytic domain, phosphate release, malachite green absorbance; actives 61% (n = 2,500); inhibition, % at 20 µM;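 note: plate controls were DMSO with enzyme for no effect and buffer wells lacking enzyme for full effect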
Scp-1 MG ctr: colorimetric readout interference by compounds, confirmation, artefact control for Scp-1 inhibitor project, biochemical, single concentration. 2,500 tested, under 10 active. shares compounds with Scp1 inh. AID 540313, 2011. apparent inhibition (interference), % at 20 µM. Colorimetric interference counterscreen, malachite green absorbance 630 nm;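 note: compounds added after enzyme reaction finished so only phosphate colour detection is probed; plate controls were DMSO wells with completed Scp-1 reaction for no effect and substrate wells lacking enzyme for full effect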
Scp1 DSF: Scp-1 binding by thermal shift, confirmation, orthogonal assay for Scp-1 inhibitor project, biophysical, differential scanning fluorimetry; thermal shift relative to vanadate control, % at 40 µM; actives 25% (n = 1,500); AID 540329, 2011; shares compounds with Scp1 inh; Recombinant SCP1, Sypro Orange thermal shift Tm;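 active = substances whose mean melting-temperature shift, as a percentage of the reference inhibitor's shift, reaches about 5.3%, limit read from the data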;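 note: 0% = Tm of DMSO wells and 100% = Tm with sodium orthovanadate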
DNMT1 interf DR: spectral interference with molecular beacon fluorescence, dose response, artefact control for DNMT1 inhibitor project, biochemical, fluorescent molecular beacon | spectral interference counter-screen | AID 602382, 2012 | shares compounds with DNMT1 block | 200 tested, under 10 active | IC50, µM; call rule not given here
DNMT1 inh conf: DNMT1 methyltransferase inhibitor retest, confirmation, biochemical, molecular beacon, fluorescence, single concentration; shares compounds with DNMT1 block; DNMT1 molecular beacon HinP1I cleavage; inhibition, % at 10 µM; actives 8% (n = 2,300);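 active = average inhibition of at least 30% in the single-concentration confirmation test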
Beacon interf: counter-screen for DNMT1 inhibitors: spectral interference; shares compounds with DNMT1 block; actives 1% (n = 2,300); DNMT1 molecular beacon spectral interference counterscreen, fluorescence 485/520; AID 602387; activation (fluorescence interference), % at 10 µM;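 active = activation of at least 30% at 10 µM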;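 note: DNMT1 catalytic domain with a HinP1I cleavage step and a FAM/dabcyl DNA beacon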
The depositor's hits bear a star; / = not tested or not shown; ! = a repeat was not active.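 Rule for the calls, unless noted: active = inhibition of at least 30% at 20 µM; inactive = the rest.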

SMILES	STEP block	DNMT1 block	LMPTP block	SUMO1 PPI mod	Scp1 inh	Rpn11 block	Scp1 confirm	Scp-1 MG ctr	Scp1 DSF	DNMT1 inh conf	Beacon interf	others
Cc1cccc(C(=O)N=c2c(C#N)cc3c(=O)n4cccc(C)c4nc3n2Cc2ccco2)c1	6	51*!	36	51*!	85*!	-20	46*	-11	15*	2	0
Cc1ccc(Cl)cc1N1CCN(C(=O)CSc2ccsc2[N+](=O)[O-])CC1	2	63*	2	-6	55*	2	68*	-5	8.1*	0	-1
Cc1cccc(N2CCN(S(=O)(=O)c3ccc4c(c3)C(C)(C)C(=O)N4C)CC2)c1C	6	76*	6	1	85*	-2	69*	-7	-2	7	1
COc1ccc(CNC(=O)COC(=O)c2ccc(S(=O)(=O)NCc3ccco3)cc2)cc1	6	51*	2	2	55*	-3	61*	-12	-1	0	1
COc1ccc(Cn2c(-c3ccco3)nc3oc4cc(OC)ccc4c(=O)c3c2=O)cc1	9	61*	33	16	79*	16	68*	-10	-2	15	-6
CC(Cc1c[nH]c2ccccc12)C(=O)NCc1ccco1 (stereo unspecified)	0	74*	0	60*	103*	-8	60*	-16	-18	10	3
O=C(COC(=O)c1ccc(S(=O)(=O)NCc2ccco2)cc1)NCc1ccc(F)cc1	-3	1	1	2	4	-3	/	/	/	/	/
Cc1cccn2c(=O)c3cc(C#N)c(=NC(=O)c4ccco4)n(Cc4ccco4)c3nc12	22	61*	46	7	76*	-30	36*	-8	10.0*	0	3
Cc1ccc(S(=O)(=O)N2CCC(C(=O)OCC(=O)N3CCC(C)CC3)CC2)cc1C	1	-1	0	3	-2	-1	/	/	/	/	/
COc1ccc(-c2nc3oc4cc(OC)ccc4c(=O)c3c(=O)n2Cc2ccco2)cc1	3	7	14	17	5	-12	/	/	/	/	/
CC(=O)NC(Cc1c[nH]c2ccccc12)C(=O)NCc1ccco1 (stereo unspecified)	1	2	-1	6	-1	3	/	/	/	/	/
O=C(O)C1CCc2nc(NCc3ccccc3)nc(NCc3ccccc3)c2C1 (stereo unspecified)	5	-2	0	6	2	-7	/	/	/	/	/
COc1ccccc1OCCOc1ccc(/C=C2/C(=N)N3OC(C)=CC3=NC2=O)cc1OC	23	88*	5	-5	97*	16	68*	-13	-1	19	-6
CC1=CC2=NC(=O)/C(=C\c3cccn3CCOc3ccccc3C)C(=N)N2O1	1	-4	3	-6	-12	4	/	/	/	/	/
CCOC(=O)C1=C(O)/C(=C/c2ccc(CNC(=O)C(=O)Nc3ccc(C)cc3)o2)N=C1C	3	90*	28	20	69*	8	2	-17	/	23	-2
S=c1[nH]nc(-c2ccco2)n1-c1ccccc1Cl	-2	0	-3	1	-14	10	/	/	/	/	/
COc1ccc2c(=O)c3c(=O)n(Cc4ccco4)c(-c4ccco4)nc3oc2c1	20	86*	47	13	92*	-21	74*	-2	4	4	2
CCOC(=O)C(=O)NCc1ccc(/C=C2/N=C(C)C(C(=O)OCC)=C2O)o1	-3	15	1	-4	-1	-10	/	/	/	/	/
O=C(COC(=O)c1cccc(S(=O)(=O)N2CCN(c3ccccc3)CC2)c1)NCc1ccco1	12	68*	9	5	66*	-3	58*	-19	4	7	3
O=C(C1CCCN(S(=O)(=O)c2ccccc2)C1)N1CCN(c2ccccc2)CC1 (stereo unspecified)	-1	5	-1	0	0	0	/	/	/	/	/
COc1ccc(Cn2c(-c3ccco3)nc3oc4ccccc4c(=O)c3c2=O)cc1	-2	2	4	-5	33	-1	/	/	/	/	/
O=C(NC1CCCCC1)c1cccnc1Sc1ccccc1	0	1	0	0	-7	4	/	/	/	/	/
Cc1ccc(C(=O)NN2CC(O)=C(c3nc(-c4cccc([N+](=O)[O-])c4)cs3)C2=N)cc1	20	80*	13	1	75*	1	43*	-7	6.1*	39*	-2	DNMT1 interf DR=>99
S=c1[nH]nc(-c2cc(-c3ccco3)[nH]n2)n1-c1ccccc1Cl	5	73*	1	34	75*	8	31*	-18	11*	9	9
